Experimental data: ChEMBL document CHEMBL3046803, “Synthesis and insecticidal activities of novel anthranilic diamides containing acylthiourea and acylurea” (2012)
In brackets after ≈: the same amount, converted by molar mass. Activity calls are given as the source filed them. The rule behind the calls is not given here.

What was measured:
[1] = target: Voltage-dependent L-type calcium channel, putative (Pediculus humanus subsp. corporis) (UniProt E0VY79); experiment: Inhibition of voltage-dependent L-type calcium channel in Spodoptera exigua neurons assessed as peak calcium current at 0.1 mM measured 3 min post dose by electrophysiology method (reference value: 101.76 +/- 2.7%); design: scale not given: the % may be the effect or the level left
Chain of Voltage-dependent L-type calcium channel, putative (Pediculus humanus subsp. corporis) (E0VY79 as listed by the source): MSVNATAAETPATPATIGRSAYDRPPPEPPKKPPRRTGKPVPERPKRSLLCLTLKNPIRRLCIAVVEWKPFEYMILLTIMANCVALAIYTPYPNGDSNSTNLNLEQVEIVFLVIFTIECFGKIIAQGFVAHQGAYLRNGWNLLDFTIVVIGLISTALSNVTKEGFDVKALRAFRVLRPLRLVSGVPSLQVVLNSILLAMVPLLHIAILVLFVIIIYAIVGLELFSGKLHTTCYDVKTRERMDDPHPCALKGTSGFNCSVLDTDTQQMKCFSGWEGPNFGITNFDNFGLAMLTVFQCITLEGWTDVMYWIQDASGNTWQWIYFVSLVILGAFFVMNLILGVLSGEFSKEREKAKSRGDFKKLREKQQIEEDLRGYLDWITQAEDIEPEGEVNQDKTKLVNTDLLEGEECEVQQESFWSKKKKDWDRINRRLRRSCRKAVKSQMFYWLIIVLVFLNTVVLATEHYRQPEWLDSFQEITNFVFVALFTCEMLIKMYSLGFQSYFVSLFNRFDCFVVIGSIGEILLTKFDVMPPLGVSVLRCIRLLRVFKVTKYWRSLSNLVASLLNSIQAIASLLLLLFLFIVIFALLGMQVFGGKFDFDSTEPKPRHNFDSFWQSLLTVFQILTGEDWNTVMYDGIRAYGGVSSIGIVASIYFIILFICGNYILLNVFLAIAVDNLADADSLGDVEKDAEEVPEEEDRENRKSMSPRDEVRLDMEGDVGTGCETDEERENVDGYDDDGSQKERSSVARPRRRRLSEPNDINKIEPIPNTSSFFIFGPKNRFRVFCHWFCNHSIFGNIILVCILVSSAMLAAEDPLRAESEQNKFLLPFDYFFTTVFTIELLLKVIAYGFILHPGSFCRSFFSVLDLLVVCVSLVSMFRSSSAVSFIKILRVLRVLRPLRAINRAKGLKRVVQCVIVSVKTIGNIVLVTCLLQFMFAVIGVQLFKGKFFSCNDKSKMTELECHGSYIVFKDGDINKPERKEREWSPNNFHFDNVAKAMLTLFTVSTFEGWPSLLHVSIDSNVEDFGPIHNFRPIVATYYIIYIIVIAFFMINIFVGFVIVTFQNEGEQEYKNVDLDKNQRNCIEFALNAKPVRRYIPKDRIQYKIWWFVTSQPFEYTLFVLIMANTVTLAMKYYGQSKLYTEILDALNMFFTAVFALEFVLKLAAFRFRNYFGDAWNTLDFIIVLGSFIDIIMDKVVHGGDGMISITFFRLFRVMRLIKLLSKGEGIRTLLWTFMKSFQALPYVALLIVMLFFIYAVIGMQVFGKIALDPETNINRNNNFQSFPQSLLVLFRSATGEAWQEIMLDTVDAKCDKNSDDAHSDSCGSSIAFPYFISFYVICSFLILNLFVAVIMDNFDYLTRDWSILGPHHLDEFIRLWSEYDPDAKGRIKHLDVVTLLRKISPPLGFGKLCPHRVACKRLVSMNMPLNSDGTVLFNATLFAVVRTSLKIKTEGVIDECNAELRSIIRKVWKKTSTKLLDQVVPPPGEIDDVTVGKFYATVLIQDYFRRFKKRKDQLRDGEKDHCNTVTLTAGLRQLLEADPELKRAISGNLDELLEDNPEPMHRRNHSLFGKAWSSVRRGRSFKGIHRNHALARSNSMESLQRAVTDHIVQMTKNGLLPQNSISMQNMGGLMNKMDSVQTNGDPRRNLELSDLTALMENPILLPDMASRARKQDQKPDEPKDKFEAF

[2] = target: Voltage-dependent L-type calcium channel, putative (Pediculus humanus subsp. corporis) (UniProt E0VY79); experiment: Inhibition of voltage-dependent L-type calcium channel in Spodoptera exigua neurons assessed as increase in intracellular calcium level at 1000 mg/L measured 10 min post dose by calcium-imaging technique; assay type: cell-based
In short: (§1)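 S. exigua neurons were rinsed in physiological saline (pH 6.9). They were dye-loaded in the dark at 28 °C, either with 10 μM fluo-3-AM for 45 min in standard saline or with 5 μM fluo-5N for 5 h in EGTA Ca-free saline, then rinsed twice. [Ca²⁺]i was imaged on an inverted fluorescence microscope (40× oil, 488/530 nm) over 10 min. F/F₀ is relative to resting baseline; ≥6 repeats; mean ± SD.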

[3] = target: Voltage-dependent L-type calcium channel, putative (Pediculus humanus subsp. corporis) (UniProt E0VY79); experiment: Inhibition of voltage-dependent L-type calcium channel in Spodoptera exigua neurons assessed as peak calcium current at 0.1 mM measured 5 min post dose by electrophysiology method (reference value: 98.06 +/- 1.01%); design: scale not given: the % may be the effect or the level left
[4] = target: Voltage-dependent L-type calcium channel, putative (Pediculus humanus subsp. corporis) (UniProt E0VY79); experiment: Inhibition of voltage-dependent L-type calcium channel in Spodoptera exigua neurons assessed as peak calcium current at 0.1 mM measured 10 min post dose by electrophysiology method (reference value: 85.44 +/- 1.14%); design: scale not given: the % may be the effect or the level left
[5] = target: Voltage-dependent L-type calcium channel, putative (Pediculus humanus subsp. corporis) (UniProt E0VY79); experiment: Inhibition of voltage-dependent L-type calcium channel in Spodoptera exigua neurons assessed as peak calcium current at 0.1 mM at -70 mV holding potential measured 5 min post dose by electrophysiology method
[6] = target: Voltage-dependent L-type calcium channel, putative (Pediculus humanus subsp. corporis) (UniProt E0VY79); experiment: Inhibition of voltage-dependent L-type calcium channel in Spodoptera exigua neurons assessed as peak calcium current at 0.1 mM measured 4 min post dose by electrophysiology method (reference value: 99.66 +/- 1.64%); design: scale not given: the % may be the effect or the level left
Mythimna separata [7] = experiment: Insecticidal activity against Mythimna separata (Oriental armyworm) fourth-instar larvae infected Zea mays leaves assessed as larvicidal activity at 200 mg/L measured 2 days post dose; assay type: functional
In short: (§2)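 Foliar application test: individual corn (Tangyu 10) leaves were placed on moistened filter paper in Petri dishes.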

Mythimna separata [8] = experiment: Insecticidal activity against Mythimna separata (Oriental armyworm) fourth-instar larvae infected Zea mays leaves assessed as larvicidal activity at 50 mg/L measured 2 days post dose; assay type: functional; in short: as §2
Culex pipiens pallens [9] = experiment: Insecticidal activity against Culex pipiens pallens (mosquito) fourth-instar larvae assessed as larvicidal activity at 2 mg/L measured 3 days post dose; assay type: functional
In short: (§3)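 Mosquito larvicidal test: compounds were dissolved in acetone and diluted with distilled water to the test concentrations.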

[10] = target: Ryanodien receptor (Spodoptera exigua) (UniProt H9CNL0); experiment: Inhibition of Ryanodine receptor in Spodoptera exigua neurons assessed as reduction in intracellular calcium level at 1000 mg/L pre-treated with 10 mg/ml heparin and 1 uM thapsigargin by calcium-imaging technique; assay type: cell-based
In short: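 Primary cultured S. exigua neurons were rinsed in saline, then loaded in the dark at 28 °C with 5 μM fluo-5N for 5 h in Ca-free saline (150 mM NaCl, 4 mM KCl, 2 mM MgCl₂, 2 mM EGTA, 10 mM HEPES, pH 6.9). They were treated with 10 mg/mL heparin for 20 min, then 1 μM thapsigargin for 10 min. Fluorescence was imaged (40× oil, 488/530 nm) and expressed as F/F₀.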

Mythimna separata [11] = experiment: Insecticidal activity against Mythimna separata (Oriental armyworm) fourth-instar larvae infected Zea mays leaves assessed as larvicidal activity at 10 mg/L measured 2 days post dose; assay type: functional; in short: as §2
[12] = target: Voltage-dependent L-type calcium channel, putative (Pediculus humanus subsp. corporis) (UniProt E0VY79); experiment: Inhibition of voltage-dependent L-type calcium channel in Spodoptera exigua neurons assessed as peak calcium current at 0.001 mM measured 3 min post dose by electrophysiology method (reference value: 101.76 +/- 2.7%); design: scale not given: the % may be the effect or the level left
[13] = target: Voltage-dependent L-type calcium channel, putative (Pediculus humanus subsp. corporis) (UniProt E0VY79); experiment: Inhibition of voltage-dependent L-type calcium channel in Spodoptera exigua neurons assessed as peak calcium current at 0.1 mM measured 2 min post dose by electrophysiology method (reference value: 102.75 +/- 2.45%); design: scale not given: the % may be the effect or the level left
[14] = target: Voltage-dependent L-type calcium channel, putative (Pediculus humanus subsp. corporis) (UniProt E0VY79); experiment: Inhibition of voltage-dependent L-type calcium channel in Spodoptera exigua neurons assessed as peak calcium current at 0.001 mM measured 5 min post dose by electrophysiology method (reference value: 98.06 +/- 1.01%); design: scale not given: the % may be the effect or the level left
Mythimna separata [15] = experiment: Insecticidal activity against Mythimna separata (Oriental armyworm) fourth-instar larvae infected Zea mays leaves assessed as larvicidal activity at 20 mg/L measured 2 days post dose; assay type: functional; in short: as §2
[16] = target: Voltage-dependent L-type calcium channel, putative (Pediculus humanus subsp. corporis) (UniProt E0VY79); experiment: Inhibition of voltage-dependent L-type calcium channel in Spodoptera exigua neurons assessed as peak calcium current at 0.1 mM at -70 mV holding potential measured 10 min post dose by electrophysiology method
Mythimna separata [17] = experiment: Insecticidal activity against Mythimna separata (Oriental armyworm) fourth-instar larvae infected Zea mays leaves assessed as larvicidal activity at 5 mg/L measured 2 days post dose; assay type: functional; in short: as §2
[18] = target: Voltage-dependent L-type calcium channel, putative (Pediculus humanus subsp. corporis) (UniProt E0VY79); experiment: Inhibition of voltage-dependent L-type calcium channel in Spodoptera exigua neurons assessed as peak calcium current at 0.001 mM measured 4 min post dose by electrophysiology method (reference value: 99.66 +/- 1.64%); design: scale not given: the % may be the effect or the level left
[19] = target: Voltage-dependent L-type calcium channel, putative (Pediculus humanus subsp. corporis) (UniProt E0VY79); experiment: Inhibition of voltage-dependent L-type calcium channel in Spodoptera exigua neurons assessed as peak calcium current at 0.1 mM measured 8 min post dose by electrophysiology method (reference value: 90.85 +/- 0.65%); design: scale not given: the % may be the effect or the level left
[20] = target: Voltage-dependent L-type calcium channel, putative (Pediculus humanus subsp. corporis) (UniProt E0VY79); experiment: Inhibition of voltage-dependent L-type calcium channel in Spodoptera exigua neurons assessed as peak calcium current at 0.001 mM measured 10 min post dose by electrophysiology method (reference value: 85.44 +/- 1.14%); design: scale not given: the % may be the effect or the level left
[21] = target: Voltage-dependent L-type calcium channel, putative (Pediculus humanus subsp. corporis) (UniProt E0VY79); experiment: Inhibition of voltage-dependent L-type calcium channel in Spodoptera exigua neurons assessed as change in peak calcium current at 0.1 mM at -70 mV holding potential measured 1 min post dose by electrophysiology method
[22] = target: Voltage-dependent L-type calcium channel, putative (Pediculus humanus subsp. corporis) (UniProt E0VY79); experiment: Inhibition of voltage-dependent L-type calcium channel in Spodoptera exigua neurons assessed as change in peak calcium current at 0.001 mM at -70 mV holding potential measured 1 to 10 min post dose by electrophysiology method
[23] = target: Voltage-dependent L-type calcium channel, putative (Pediculus humanus subsp. corporis) (UniProt E0VY79); experiment: Inhibition of voltage-dependent L-type calcium channel in Spodoptera exigua neurons assessed as peak calcium current at 0.1 mM measured 1 min post dose by electrophysiology method (reference value: 104.47 +/- 2.33%); design: scale not given: the % may be the effect or the level left
[24] = target: Voltage-dependent L-type calcium channel, putative (Pediculus humanus subsp. corporis) (UniProt E0VY79); experiment: Inhibition of voltage-dependent L-type calcium channel in Spodoptera exigua neurons assessed as change in […] calcium level at 1000 mg/L measured 10 min post dose by calcium-imaging technique; in short: as §1
[25] = target: Voltage-dependent L-type calcium channel, putative (Pediculus humanus subsp. corporis) (UniProt E0VY79); experiment: Inhibition of voltage-dependent L-type calcium channel in Spodoptera exigua neurons assessed as peak intracellular calcium level at 1000 mg/L measured 10 min post dose by calcium-imaging technique relative to initial untreated control; assay type: cell-based; design: scale not given: the % may be the effect or the level left; in short: as §1
Mythimna separata [26] = experiment: Insecticidal activity against Mythimna separata (Oriental armyworm) fourth-instar larvae infected Zea mays leaves assessed as larvicidal activity at 100 mg/L measured 2 days post dose; assay type: functional; in short: as §2
[27] = target: Voltage-dependent L-type calcium channel, putative (Pediculus humanus subsp. corporis) (UniProt E0VY79); experiment: Inhibition of voltage-dependent L-type calcium channel in Spodoptera exigua neurons assessed as peak calcium current at 0.001 mM measured 8 min post dose by electrophysiology method (reference value: 90.85 +/- 0.65%); design: scale not given: the % may be the effect or the level left
Plutella xylostella [28] = experiment: Insecticidal activity against Plutella xylostella (diamondback moth) s-instar larvae infected in fresh cabbage leaves assessed as larvicidal activity at 0.001 mg/L measured 2 days post dose; assay type: functional
In short: (§4)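 Leaf-dip (spray) test: a 200 mg/L stock in DMF was diluted with distilled water. Cabbage leaf disks (6 × 2 cm) were sprayed for 3 s, dried, and placed individually in glass tubes. Each disk received 30 second-instar larvae. Mortality was scored at 2 days; triplicate.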

Plutella xylostella [29] = experiment: Insecticidal activity against Plutella xylostella (diamondback moth) s-instar larvae infected in fresh cabbage leaves assessed as larvicidal activity at 0.1 mg/L measured 2 days post dose; assay type: functional; in short: as §4
Plutella xylostella [30] = experiment: Insecticidal activity against Plutella xylostella (diamondback moth) s-instar larvae infected in fresh cabbage leaves assessed as larvicidal activity at 0.01 mg/L measured 2 days post dose; assay type: functional; in short: as §4
Plutella xylostella [31] = experiment: Insecticidal activity against Plutella xylostella (diamondback moth) s-instar larvae infected in fresh cabbage leaves assessed as larvicidal activity at 20 mg/L measured 2 days post dose; assay type: functional; in short: as §4
Plutella xylostella [32] = experiment: Insecticidal activity against Plutella xylostella (diamondback moth) s-instar larvae infected in fresh cabbage leaves assessed as larvicidal activity at 1 mg/L measured 2 days post dose; assay type: functional; in short: as §4
Culex pipiens pallens [33] = experiment: Insecticidal activity against Culex pipiens pallens (mosquito) fourth-instar larvae assessed as larvicidal activity at 0.5 mg/L measured 3 days post dose; assay type: functional; in short: as §3
Plutella xylostella [34] = experiment: Insecticidal activity against Plutella xylostella (diamondback moth) s-instar larvae infected in fresh cabbage leaves assessed as larvicidal activity measured 2 days post dose; assay type: functional; conditions: 48 h; in short: as §4
Culex pipiens pallens [35] = experiment: Insecticidal activity against Culex pipiens pallens (mosquito) fourth-instar larvae assessed as larvicidal activity at 1 mg/L measured 3 days post dose; assay type: functional; in short: as §3

| SMILES | Activity [1] [%] | Activity [2] | Activity [3] [%] | Activity [4] [%] | Activity [6] [%] | Activity (Mythimna separata [7]) [%] | Activity (Mythimna separata [8]) [%] | Activity (Culex pipiens pallens [9]) [%] | Activity (Mythimna separata [11]) [%] | Activity [13] [%] | Activity (Mythimna separata [15]) [%] | Activity (Mythimna separata [17]) [%] | Activity [19] [%] | Activity [23] [%] | inhibition [24] | Activity [25] [%] | Activity (Mythimna separata [26]) [%] | Activity (Plutella xylostella [28]) [%] | Activity (Plutella xylostella [29]) [%] | Activity (Plutella xylostella [30]) [%] | other results |
| --- | --- | --- | --- | --- | --- | --- | --- | --- | --- | --- | --- | --- | --- | --- | --- | --- | --- | --- | --- | --- | --- |
| Cc1cc(Cl)cc(C(=O)NC(C)C)c1NC(=S)NC(=O)c1cc(Cl)nn1-c1ncccc1Cl | 80.7 | Active | 70.2 | 54.7 | 74.4 | 100 | 100 | 40 | 100 | 84.1 | 100 | 40 | 61 | 91.5 | inactive | 117 | 100 |  |  |  | Activity [5]: -1.64 nanoampere; inhibition [10]: Active; Activity [12]: 95.8%; Activity [14]: 84.4%; Activity [16]: -1.27 nanoampere; Activity [18]: 90.1%; Activity [20]: 74.6%; Activity [21]: 10 mV; inhibition [22]: inactive; Activity [27]: 81.2% |
| CNC(=O)c1cc(Cl)cc(C)c1NC(=S)NC(=O)c1cc(C(F)(F)F)nn1-c1ncccc1Cl |  | Active |  |  |  | 100 | 100 |  | 100 |  | 100 | 50 |  |  | inactive | 112 | 100 | 43 | 100 | 71 | Activity (Plutella xylostella [31]): 100%; Activity (Plutella xylostella [32]): 100% |
| CNC(=O)c1cc(Cl)cc(C)c1NC(=O)c1cc(Br)nn1-c1ncccc1Cl [CHLORANTRANILIPROLE] | 69.6 |  | 55.8 | 39.7 | 63.4 | 100 | 100 | 100 | 100 | 74 | 100 | 100 | 44.3 | 89.6 |  | 123 | 100 | 100 | 100 | 100 | Activity (Culex pipiens pallens [33]): 100%; LC50 (Plutella xylostella [34]): 0.0123 ng/mL (≈ 0.0255 nM); Activity (Plutella xylostella [31]): 100%; Activity (Plutella xylostella [32]): 100%; Activity (Culex pipiens pallens [35]): 100% |
